# High-throughput results (PubChem BioAssay)
# An excerpt weighted towards active compounds, which were near 3.1% of everything screened.
# OX1R antag-1: antagonists of human orexin 1 receptor (OX1R) | AID 485270, 2010 | Orexin/Hypocretin receptor type 1 (Homo sapiens), O43613 | 1.8% of 330,000 active | inhibition, % at 6.6 µM | OX1R-expressing cells, FRET antagonist read-out; in the data active = inhibition mostly above about 38%, no sharp cut-off; inactive = mostly below about 40%
# GalR3 antagonist: GalR3 antagonists in HEK293 cells, primary screen, cell-based, fluorescence readout. 0.44% of 360,000 active. HEK293 GalR3-CNG cAMP membrane potential fluorescence; galR3 body fused to GalR1 C-terminus. inhibition, % at 3 µM;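 active = inhibition above the screen-wide average plus 3 SD, cut at about 13% in these data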;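 also: forskolin and galanin both at EC90 stimulate the cells; cAMP rise reported by CNG channel membrane potential dye signal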
# Target sequence (O60755 1-299 limits assumed): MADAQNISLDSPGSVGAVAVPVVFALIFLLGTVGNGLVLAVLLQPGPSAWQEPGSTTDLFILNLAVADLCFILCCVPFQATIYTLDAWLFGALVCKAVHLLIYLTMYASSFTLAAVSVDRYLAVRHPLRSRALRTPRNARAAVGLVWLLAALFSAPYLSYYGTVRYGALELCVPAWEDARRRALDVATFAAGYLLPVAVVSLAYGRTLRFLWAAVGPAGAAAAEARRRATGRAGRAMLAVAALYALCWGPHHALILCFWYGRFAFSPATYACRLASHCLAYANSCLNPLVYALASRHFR
# CHO parental Ca: ATP-evoked calcium signal inhibitors, parental CHO, primary screen, counter-screen for OX1R antagonist project, cell-based, fluorescence, Fluo-8 calcium dye | 0.63% of 330,000 active | parental CHO-K1, ATP-induced calcium, Fluo-8 fluorescence | inhibition, % at 5.6 µM;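 active = inhibition above that plate's mean sample inhibition plus 3 SD, cut at about 26% in these data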
#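 test system = CHO parental line | reagent = ATP stimulus | measured by = intracellular calcium via Fluo-8 no-wash fluorescent dye | control set = ATP and no-ATP DMSO wells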
# OX1R antag-2: OX1R (HCRTR1) antagonists, primary screen, fluorescence, CHO/OX1R cells, Fluo-8 calcium, orexin A | Orexin/Hypocretin receptor type 1 (Homo sapiens), O43613 | Fluo-8 calcium fluorescence | inhibition, % at 5 µM | 0.43% of 330,000 active | AID 434989, 2010;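 active = inhibition above its plate's threshold, mean inhibition of all tested compounds on the plate plus 3 SD, cut at about 37% in these data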
# GPR7 antagonist: GPR7 receptor antagonists, primary screen, cell-based, fluorescence, single concentration | Neuropeptides B/W receptor type 1 (Homo sapiens), P48145 | 1.1% of 290,000 active | GPR7-expressing cells, fluorescence antagonist assay | inhibition, % at 4.4 µM; in the data active = inhibition above about 16%, passing the limit was not always enough;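 also: cells stimulated with the agonist NPW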
# Target sequence (P48145 whole entry, looked up): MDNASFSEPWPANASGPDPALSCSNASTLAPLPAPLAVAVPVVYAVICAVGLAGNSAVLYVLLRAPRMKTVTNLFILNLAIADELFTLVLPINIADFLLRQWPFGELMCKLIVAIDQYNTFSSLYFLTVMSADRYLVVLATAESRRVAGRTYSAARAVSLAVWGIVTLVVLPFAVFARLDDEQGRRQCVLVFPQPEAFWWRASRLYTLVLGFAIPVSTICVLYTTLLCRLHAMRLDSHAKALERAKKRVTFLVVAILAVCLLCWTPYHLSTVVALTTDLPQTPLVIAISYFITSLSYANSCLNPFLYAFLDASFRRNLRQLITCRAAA
# Numbers stand for hits; 0 = inactive; - = no result shown.
SMILES,OX1R antag-1,GalR3 antagonist,CHO parental Ca,OX1R antag-2,GPR7 antagonist
Cc1cccc(CSC(Nc2ccc(F)cc2)=C(C#N)C#N)c1,0,0,25,0,0
O=C(COC(=O)c1ccc([N+](=O)[O-])s1)Nc1ccc(Cl)cn1,0,0,0,0,0
Cc1ccc2nc(SCc3nc4c(cnn4-c4ccccc4)c(=O)[nH]3)[nH]c2c1,90,0,39,80,0
CC(C)CCNC(=O)C1CC(c2ccccc2C(F)(F)F)=NO1 (stereo not given),0,0,0,0,-
COc1ccc(C(=O)O/N=C(\N)c2ccc(OC)c(OC)c2)c(OC)c1,62.7,-,0,0,0
O=C(Nc1ccccc1)c1nc[nH]c1C(=O)NCCNC(=O)c1[nH]cnc1C(=O)Nc1ccccc1,65,0,0,0,-
CSc1cccc(NC(=O)CCCn2c(=O)c3cccn3c3cccnc32)c1,73.7,0,0,0,0
O=C(Nc1ccc(N2CCCC(O)C2)cc1)c1snc2c(=O)[nH]cnc12 (stereo not given),40,0,0,0,0
O=C(CSc1nnc(-c2cccs2)n1-c1ccccc1)NCc1ccc2c(c1)OCO2,62,0,0,0,0
NS(=O)(=O)c1ccc(CCNC(=O)COC(=O)c2ccc([N+](=O)[O-])o2)cc1,44,0,0,0,-
O=C(c1ccc(S(=O)(=O)N2CCCC2)cc1)N1CCCC(C(F)(F)F)C1 (stereo not given),0,0,0,0,-
Cc1ccc([N+](=O)[O-])cc1NC(=O)CN(C)CCOc1ccccc1,0,0,0,0,0
COc1ccc(OC)c2[nH]c(=O)c(CCNC(C)=O)cc12,0,0,0,0,0
Cn1c(SCC(=O)NCc2ccc3c(c2)OCO3)nnc1-c1cccs1,0,0,0,0,0
CCN(CC)c1ccc(S(=O)(=O)N2CCCCC2)cc1NC(=O)CSCc1c(C)noc1C,-,0,-,-,-
Cc1cc(-c2ccc(C(C)C)c(S(=O)(=O)N3CC(=O)Nc4ccccc43)c2)on1,39,0,0,0,0
CCN(CC)S(=O)(=O)c1ccc(N2CCOCC2)c(NC(=O)c2ccccc2)c1,0,0,0,0,0
O=C(Nc1cc([N+](=O)[O-])ccc1N1CCCC1)c1ccco1,65,0,0,0,0
N#CC1=C(N)N2C(=C(C#N)C1c1ccc(Br)cc1)Nc1ccccc12 (stereo not given),76,0,0,0,0
O=C(Nc1cccc(-c2nc3ncccc3o2)c1)c1ccccc1,56,0,0,0,0
COC(=O)c1cn(-c2ccccc2)nc1-c1ccc(OC)cc1,0,0,0,0,0
COc1ccc(S(=O)(=O)N(C)CC(=O)Nc2ccc(C(F)(F)F)cc2)cc1Cl,0,0,32,0,0
N=c1c(C(=O)NCC2CCCO2)cc2c(=O)n3ccccc3nc2n1C1CCCC1 (stereo not given),44.7,0,0,0,0
COC(=O)c1cn(NC(=O)Cc2cccc(C(F)(F)F)c2)c(=O)c2ccccc12,76.4,0,0,0,0
CCOC(=O)/C(C#N)=C/c1cn(CCC(=O)O)nc1-c1ccccc1,0,0,0,0,0
SMILES,OX1R antag-1,GalR3 antagonist,CHO parental Ca,OX1R antag-2,GPR7 antagonist
S=c1[nH]nc(-c2cccs2)n1/N=C/c1c(Cl)cccc1Cl,108,0,34,51,0
Fc1ccc2[nH]c3c(N4CCN(C5CCCCC5)CC4)ncnc3c2c1,0,-,0,0,0
COc1ccc(N2CC(NC(=O)NCC(C)C)CC2=O)cc1 (stereo not given),0,0,0,0,0
NS(=O)(=O)c1cccc(NS(=O)(=O)c2ccc(/C=C/C(=O)OCC(=O)c3ccc(Br)cc3)cc2)c1,0,0,25,0,0
COc1ccc(C(=O)NCCCN2CCOCC2)cc1,0,0,0,0,0
O=C(Nc1ccccc1Cl)c1cc[n+](Cc2ccc([N+](=O)[O-])cc2)cc1,40,0,0,0,0
Cc1sc2ncnc(NCC(C)(C)N3CCOCC3)c2c1C,82,0,0,0,0
O=C(CN1C(=O)c2ccc([N+](=O)[O-])cc2C1=O)Nc1ccccc1N1CCCC1,52,0,0,0,-
O=C(c1ccccc1)N1N=C(c2ccccc2)CC1(O)C(F)(F)F (stereo not given),0,0,0,0,0
O=c1[nH][nH]c(=O)c2cc([N+](=O)[O-])ccc12,51.7,0,0,0,-
O=C(CNC(=O)[C@@H]1Cc2ccccc2CN1)Nc1ccc2c(c1)OCCO2,0,0,0,0,0
O=C(CSc1n[nH]c(=O)[nH]c1=O)c1ccccc1,0,0,0,0,0
O=c1[nH]c(Cc2ccccc2)nc2scc(-c3ccccc3)c12,0,0,0,0,0
CCCCN1C(=O)C(=O)N(CC(=O)NC2CCCc3ccccc32)C1=O (stereo not given),0,0,0,0,0
Cn1nnnc1Sc1ncnc2scc(-c3ccc([N+](=O)[O-])cc3)c12,39,0,0,0,-
CN1CCN(S(=O)(=O)c2ccc(Br)c3nsnc23)CC1,65,0,0,0,0
CC(=O)c1ccc(-c2ccc(C(=O)NCC(c3ccc(F)cc3)N3CCOCC3)o2)cc1 (stereo not given),0,0,0,0,-
O=C(Nc1ccccc1F)C1CCCN1S(=O)(=O)c1cccc2nsnc12 (stereo not given),68.2,0,0,0,0
COc1ccc(C2=NN(C(=O)CSc3nc4ccccc4s3)C(c3ccc(OC)cc3)C2)cc1 (stereo not given),0,0,0,0,0
OCC1CCCCN1CCNCc1cn[nH]c1-c1cccc2ccccc12 (stereo not given),0,0,0,0,0
CCc1ccc2c(CC(=O)NNC(=O)c3ccncc3)coc2c1,0,0,0,0,-
OC[C@@H]1[C@@H](c2ccc(F)cc2)C(c2cccc(Cl)c2)=NN1c1ccccc1,0,0,0,0,-
COC(=O)C[C@H]1C=C[C@@H](C(C(=O)OC)C(=O)OC)CN1C(C)=O,-,0,-,-,-
O=c1c(O)c(-c2cccs2)oc2ccccc12,0,0,49.0,0,0
Cc1ccc(S(=O)(=O)N2CCC[C@H]2C(=O)Nc2ccccc2Cl)cc1,61,0,0,0,-
O=C(CSc1ncnc2[nH]ncc12)Nc1nc(-c2ccc(F)c(F)c2)cs1,52,0,42,45,0
CCOC(=O)NC(NC(=S)Nc1ccc(OCC)cc1)C(Cl)(Cl)Cl (stereo not given),0,0,0,0,0
Cc1ccc(Cl)cc1N1CCN(C(=O)CSc2nnc3n2C(C)(C)Cc2ccccc2-3)CC1,104,0,77,77,0
CCc1nc(Nc2ccc(F)cc2)c2oc3ccccc3c2n1,0,0,0,0,0
O=C(OCc1cc(=O)n2c(n1)sc1ccccc12)c1ccc(O)cc1,53,0,0,0,0
